What was measured:
[1] = biological target: T1, CYP19 (aromatase) (Homo sapiens, UniProt P11511); test: Inhibition of CYP19 in human placental microsomes using [1beta-3H]androstenedione as substrate at 0.5 uM; settings: probe [1beta-3H]androstenedione
T1 sequence (P11511 whole entry): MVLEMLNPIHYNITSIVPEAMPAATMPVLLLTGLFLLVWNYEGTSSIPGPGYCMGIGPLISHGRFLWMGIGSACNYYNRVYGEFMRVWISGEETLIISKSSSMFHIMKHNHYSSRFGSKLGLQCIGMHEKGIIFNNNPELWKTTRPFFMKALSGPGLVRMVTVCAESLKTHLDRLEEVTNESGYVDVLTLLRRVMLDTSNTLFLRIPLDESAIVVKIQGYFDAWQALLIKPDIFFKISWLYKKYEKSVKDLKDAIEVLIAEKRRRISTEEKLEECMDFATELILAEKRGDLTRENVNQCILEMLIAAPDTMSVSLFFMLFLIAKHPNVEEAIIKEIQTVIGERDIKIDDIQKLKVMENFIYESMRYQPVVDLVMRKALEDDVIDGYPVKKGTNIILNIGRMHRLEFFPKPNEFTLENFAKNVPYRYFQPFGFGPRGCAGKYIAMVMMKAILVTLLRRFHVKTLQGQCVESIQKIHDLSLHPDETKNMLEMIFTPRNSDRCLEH

[2] = biological target: T2, CYP17 (Homo sapiens, UniProt P05093); test: Inhibition of human recombinant CYP17 expressed in Escherichia coli using progesterone as substrate at 2 uM; settings: probe progesterone
T2 sequence (P05093 whole entry): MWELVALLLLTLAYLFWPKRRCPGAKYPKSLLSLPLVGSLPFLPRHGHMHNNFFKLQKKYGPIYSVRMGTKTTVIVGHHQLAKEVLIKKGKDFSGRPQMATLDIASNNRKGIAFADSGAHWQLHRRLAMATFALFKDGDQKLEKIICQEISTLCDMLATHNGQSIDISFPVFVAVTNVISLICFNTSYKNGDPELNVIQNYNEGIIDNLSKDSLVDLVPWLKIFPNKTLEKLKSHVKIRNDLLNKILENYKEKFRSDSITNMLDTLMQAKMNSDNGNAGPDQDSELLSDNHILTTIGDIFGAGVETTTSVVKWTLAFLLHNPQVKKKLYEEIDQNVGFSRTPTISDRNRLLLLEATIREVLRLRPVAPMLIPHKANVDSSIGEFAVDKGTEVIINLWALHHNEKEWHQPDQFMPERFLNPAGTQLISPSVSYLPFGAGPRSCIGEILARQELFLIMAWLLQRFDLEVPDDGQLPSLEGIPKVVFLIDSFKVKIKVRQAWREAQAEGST
How it was run: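 Recombinantly expressed human CYP17 with progesterone as substrate. Inhibition is reported as percent at an inhibitor concentration of 2.0 μM.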

[3] = organism: Homo sapiens; test: Selectivity ratio of IC50 for human CYP11B2 to IC50 for human CYP11B1
[4] = biological target: T3, Cytochrome P450 11B2, mitochondrial (Homo sapiens, UniProt P19099); test: Inhibition of human CYP11B2 expressed in hamster V79 MZ cells using [3H] 11 deoxycorticosterone as substrate by HPLC radioflow detector; format: cell-based
T3 sequence (P19099 whole entry): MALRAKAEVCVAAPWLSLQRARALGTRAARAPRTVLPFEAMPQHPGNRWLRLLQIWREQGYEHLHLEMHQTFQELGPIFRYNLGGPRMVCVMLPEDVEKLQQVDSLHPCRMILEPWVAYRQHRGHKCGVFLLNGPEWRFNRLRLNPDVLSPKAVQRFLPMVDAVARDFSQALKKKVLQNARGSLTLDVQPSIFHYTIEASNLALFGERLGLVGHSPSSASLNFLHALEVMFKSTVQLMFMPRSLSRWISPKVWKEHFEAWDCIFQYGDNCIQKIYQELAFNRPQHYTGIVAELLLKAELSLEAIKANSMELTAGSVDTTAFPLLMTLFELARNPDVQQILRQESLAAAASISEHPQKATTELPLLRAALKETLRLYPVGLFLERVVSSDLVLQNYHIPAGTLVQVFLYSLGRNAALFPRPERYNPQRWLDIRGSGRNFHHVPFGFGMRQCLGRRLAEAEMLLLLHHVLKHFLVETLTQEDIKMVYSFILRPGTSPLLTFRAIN

[5] = biological target: T4, Cytochrome P450 11B1, mitochondrial (Homo sapiens, UniProt P15538); test: Inhibition of human CYP11B1 expressed in hamster V79 MZ cells using [3H] 11 deoxycorticosterone as substrate by HPLC radioflow detector; format: cell-based
T4 sequence (P15538 whole entry): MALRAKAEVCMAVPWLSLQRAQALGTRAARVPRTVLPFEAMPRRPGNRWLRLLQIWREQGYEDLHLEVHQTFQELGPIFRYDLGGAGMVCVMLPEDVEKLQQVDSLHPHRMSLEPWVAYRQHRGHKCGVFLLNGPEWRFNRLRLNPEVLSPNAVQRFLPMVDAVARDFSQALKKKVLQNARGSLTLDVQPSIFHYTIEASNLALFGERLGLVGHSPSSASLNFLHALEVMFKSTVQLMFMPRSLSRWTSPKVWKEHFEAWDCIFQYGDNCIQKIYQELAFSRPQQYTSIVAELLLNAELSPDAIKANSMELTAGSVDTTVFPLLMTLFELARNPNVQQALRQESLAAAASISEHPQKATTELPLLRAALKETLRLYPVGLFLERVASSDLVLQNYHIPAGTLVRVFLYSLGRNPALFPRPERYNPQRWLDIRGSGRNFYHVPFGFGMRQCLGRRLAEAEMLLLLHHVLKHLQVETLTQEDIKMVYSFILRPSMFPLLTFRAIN

[6] = biological target: T3, Cytochrome P450 11B2, mitochondrial; test: Inhibition of human CYP11B2 expressed in hamster V79 MZ cells using [3H] 11 deoxycorticosterone as substrate at 500 nM by HPLC radioflow detector; format: cell-based; settings: v79, 0.5 µM

Row | inhibition at 0.5 µM [1] [%] | inhibition at 2 µM [2] [%] | Ratio IC50 [3] | IC50 [4] [nM] | IC50 [5] [nM] | inhibition (INH) [6] | Structure (SMILES)
1 | < 10 | < 10 | 5 | – | – | – | Fc1ccc(-c2ccc(Cn3ccnc3)cn2)cc1F
2 | – | – | 3.5 | – | – | – | c1cc(-c2ccc(Cn3ccnc3)cn2)ccn1
3 | < 10 | < 10 | 31 | – | – | – | Nc1cccc(-c2ccc(Cn3ccnc3)cn2)c1
4 | < 10 | < 10 | 10 | – | – | – | Fc1ccc(-c2ccc(Cn3ccnc3)cn2)cc1
5 | < 10 | < 10 | 21 | – | – | – | Nc1ccccc1-c1ccc(Cn2ccnc2)cn1
6 | – | – | – | > 1000 | – | – | N#Cc1ccc(-c2ccc(Cn3ccnc3)cn2)cc1
7 | < 10 | < 10 | – | > 1000 | – | – | Fc1cccc(-c2ccc(Cn3ccnc3)cn2)c1
8 | < 10 | < 10 | 5 | – | – | – | Nc1ccc(-c2ccc(Cn3ccnc3)cn2)cc1
9 | – | – | 18 | – | – | – | c1ccc(-c2ccc(Cn3ccnc3)cn2)cc1
10 | – | – | 8 | – | – | – | c1cncc(-c2ccc(Cn3ccnc3)cn2)c1
11 | < 10 | < 10 | 24 | – | – | – | Fc1ccccc1-c1ccc(Cn2ccnc2)cn1
12 | < 10 | < 10 | – | > 1000 | – | – | Cc1ccc(-c2ccc(Cn3ccnc3)cn2)cc1N
13 | – | – | 3.2 | – | – | – | c1ccc2cc(-c3ccc(Cn4ccnc4)cn3)ccc2c1
14 | – | – | – | > 1000 | – | – | N#Cc1cccc(-c2ccc(Cn3ccnc3)cn2)c1
15 | – | – | 14 | – | – | – | Oc1ccc(-c2ccc(Cn3ccnc3)cn2)cc1F

The next lines start with the compound.

Row | Structure (SMILES) | inhibition at 0.5 µM [1] [%] | inhibition at 2 µM [2] [%] | Ratio IC50 [3] | IC50 [4] [nM] | IC50 [5] [nM] | inhibition (INH) [6]
16 | COc1ccccc1-c1ccc(Cn2ccnc2)cn1 | < 10 | < 10 | 26 | – | – | –
17 | c1csc(-c2ccc(Cn3ccnc3)cn2)c1 | < 10 | < 10 | 17 | – | – | –
18 | c1cn(Cc2ccc(-c3ccsc3)nc2)cn1 | < 10 | < 10 | 26 | – | – | –
19 | c1csc(-c2ncccc2Cn2ccnc2)c1 | < 10 | < 10 | 16 | – | – | –
20 | c1ccc2c(-c3ccc(Cn4ccnc4)cn3)cccc2c1 | < 10 | < 10 | 49 | – | – | –
21 | c1ccc(-c2cc(Cn3ccnc3)cnc2-c2ccccc2)cc1 | < 10 | < 10 | 2.4 | – | – | –
22 | Clc1ncc(Cn2ccnc2)cc1Br | – | – | 3.4 | – | – | –
23 | COc1ccc(-c2ccc(Cn3ccnc3)cn2)cn1 | – | – | – | > 1000 | > 1000 | –
24 | O=Cc1ccc(-c2ccc(Cn3ccnc3)cn2)s1 | 19 | < 10 | 16 | – | – | –
25 | Brc1ccc(Cn2ccnc2)cn1 | – | – | – | > 1000 | – | –
26 | c1ccc2sc(-c3ccc(Cn4ccnc4)cn3)cc2c1 | – | – | 1 | – | – | –
27 | N#Cc1ncccc1Cn1ccnc1 | – | – | – | > 1000 | – | –
28 | c1ccc2oc(-c3ccc(Cn4ccnc4)cn3)cc2c1 | – | – | – | > 1000 | – | –
29 | c1cn(Cc2ccc(-c3ccoc3)nc2)cn1 | < 10 | < 10 | 37 | – | – | –
30 | c1ccc2c(-c3ccc(Cn4ccnc4)cn3)csc2c1 | < 10 | < 10 | 29 | – | – | –
31 | c1coc(-c2ccc(Cn3ccnc3)cn2)c1 | < 10 | < 10 | 31 | – | – | –
32 | Brc1ncccc1Cn1ccnc1 | < 10 | < 10 | 15 | – | – | –
33 | c1ccc2c(-c3ccc(Cn4ccnc4)cn3)cncc2c1 | – | – | 10 | – | – | –
34 | COc1ccc(-c2ccc(Cn3ccnc3)cn2)cc1 | < 10 | < 10 | – | > 1000 | – | –
35 | c1ccc(N(c2ccccc2)c2ccc(-c3ccc(Cn4ccnc4)cn3)cc2)cc1 | < 10 | < 10 | – | – | – | Not Active
36 | Clc1ccc(-c2ccc(Cn3ccnc3)cn2)s1 | 30 | – | 2.6 | – | – | –
37 | Clc1ncc(Cn2ccnc2)cc1-c1cccs1 | < 10 | < 10 | 6 | 416 | 73 | –
38 | O=Cc1ccc(-c2ccc(Cn3ccnc3)cn2)cc1 | < 10 | < 10 | – | > 1000 | – | –
39 | c1cncc(Cn2ccnc2)c1 | – | – | – | > 1000 | – | –
40 | c1cn(Cc2ccc(-c3cncnc3)nc2)cn1 | – | – | – | – | – | Not Active
41 | COc1ccc(-c2ccc(Cn3ccnc3)cn2)cc1OC | < 10 | < 10 | – | > 1000 | > 1000 | –
42 | c1cc(Cn2ccnc2)ccn1 | – | – | – | > 1000 | – | –
43 | c1coc(-c2cc(Cn3ccnc3)cnc2-c2ccco2)c1 | – | – | 29 | – | – | –

— ChEMBL document CHEMBL2010745, “Optimization of the First Selective Steroid-11β-hydroxylase (CYP11B1) Inhibitors for the Treatment of Cortisol Dependent Diseases” (ACS Med Chem Lett, 2011)
